≈ marks a conversion by molar mass, not a printed value.
Assays:
Mus musculus [1] = assay: Anxiolytic activity in po dosed mouse measured after 60 mins post dose by black/white box test; type: functional; conditions: Mus musculus, po, 1 h; read-out: ED50
Procedure, shortened: (§1)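 Mice dosed orally 60 min before testing, then placed in the centre of the illuminated white compartment of a two-part black/white box. Time spent exploring the white and black sides recorded; longer time in the white side read as anxiolytic effect. Model used for both potency and duration of action.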

[2] = target: T1, Cholecystokinin receptor type A (Rattus norvegicus, UniProt P30551); assay: Displacement of [3H]CCK8 from rat pancreas CCK1 receptor at by liquid scintillation counting
T1 sequence (P30551 whole entry): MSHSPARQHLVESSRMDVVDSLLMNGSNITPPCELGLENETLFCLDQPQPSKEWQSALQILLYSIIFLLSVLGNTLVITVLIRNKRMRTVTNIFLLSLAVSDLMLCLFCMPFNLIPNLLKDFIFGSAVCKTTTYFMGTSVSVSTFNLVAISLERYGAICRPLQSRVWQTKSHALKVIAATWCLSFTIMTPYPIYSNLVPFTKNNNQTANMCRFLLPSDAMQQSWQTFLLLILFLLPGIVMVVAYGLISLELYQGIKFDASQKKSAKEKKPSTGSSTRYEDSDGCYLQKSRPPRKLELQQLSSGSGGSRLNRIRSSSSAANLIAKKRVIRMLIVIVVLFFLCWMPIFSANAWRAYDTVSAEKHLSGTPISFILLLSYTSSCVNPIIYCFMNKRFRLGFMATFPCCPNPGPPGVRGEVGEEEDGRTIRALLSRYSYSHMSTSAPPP
Procedure, shortened: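 Rat pancreas membranes incubated at 37 °C with [³H]-CCK8s at 0.2 nM; nonspecific binding defined with L-364,718. Bound and free ligand separated by filtration over GF/C filters, then counted by liquid scintillation. Ki calculated using Bmax and KD from separate saturation binding isotherms.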

[3] = Selectivity ratio of pKi for guinea pig brain CCK2 receptor to pKi for rat pancreas CCK1
Procedure, shortened: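 Radioligand displacement binding to guinea pig brain membranes (CCK2, incubated at 25 °C) and rat pancreas membranes (CCK1, incubated at 37 °C) with 0.2 nM [³H]-CCK8s. Non-specific binding was defined with L-365,260 (CCK2) or L-364,718 (CCK1). Bound ligand was separated by GF/C filtration and counted by liquid scintillation. Ki values were derived for each subtype, with KD and Bmax taken from separate saturation isotherms.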

[4] = Displacement of [3H]CCK8 from guinea pig brain CCK2 receptor by liquid scintillation counting; set-up: species or system Cavia porcellus
Procedure, shortened: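 Guinea pig brain membranes incubated at 25 °C with [³H]-CCK8s at 0.2 nM; nonspecific binding defined with L-365,260. Bound and free ligand separated by filtration over GF/C filters, then counted by liquid scintillation. Ki calculated using Bmax and KD from separate saturation binding isotherms.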

[5] = Solubility of the compound at pH 2.4; type: physicochemical; conditions: buffer
[6] = Clearance in rat administered as methocel suspension; type: ADME, organism-based; conditions: in vivo
[7] = Volume of distribution in rat administered as methocel suspension; type: ADME, organism-based; conditions: in vivo
[8] = Half life in rat administered as methocel suspension; type: ADME, organism-based; conditions: in vivo
[9] = Oral bioavailability in rat administered as methocel suspension; type: ADME, organism-based; conditions: in vivo
Mus musculus [10] = assay: Anxiolytic activity in po dosed mouse assessed as duration of action of the compound measured after 60 mins post dose by black/white box test; type: functional; procedure, shortened: as §1

Structure (SMILES) | Ki [2] [nM] | Ki selectivity ratio (CCK1 Ki / CCK2 Ki) [3] | pKi [4] | also measured
O=C(Nc1ccccc1)N[C@@H]1C(=O)N(CC23CC4CC(CC(C4)C2)C3)c2ccccc2N(c2ccccc2)C1=O | – | – | – | ED50 (Mus musculus [1]): 0.05 µg/kg
COc1ccc(NC(=O)NC2C(=O)N(CCC(C)C)c3ccccc3N(CCN3CCOCC3)C2=O)c(C)c1 (racemic) | 6610 | 229 | 7.54 | –
CCN(CC)CCN1C(=O)C(NC(=O)Nc2ccccc2)C(=O)N(CC2CCCCC2)c2ccccc21 (racemic) [listing 1 of 2 here] | 1510 | – | 8.99 | –
CC(C)CCN1C(=O)C(NC(=O)Nc2ccc(Cl)cc2)C(=O)N(CCN2CCOCC2)c2ccccc21 (racemic) | 1020 | 525 | 8.71 | –
Cc1cccc(NC(=O)NC2C(=O)N(CCC(C)C)c3ccccc3N(CCN3CCOCC3)C2=O)c1 (racemic) | 275 | 372 | 9.11 | –
CC(C)CCN1C(=O)C(NC(=O)Nc2ccc(C(F)(F)F)cc2)C(=O)N(CCN2CCOCC2)c2ccccc21 (racemic) | 1480 | 407 | 8.44 | –
CC(C)CCN1C(=O)C(NC(=O)Nc2ccc(Br)cc2)C(=O)N(CCN2CCOCC2)c2ccccc21 (racemic) | 1070 | 295 | 8.44 | –
CC(C)CCN1C(=O)C(NC(=O)Nc2ccc(F)cc2)C(=O)N(CCN2CCOCC2)c2ccccc21 (racemic) | 1450 | 363 | 8.4 | –
CCOc1ccc(NC(=O)NC2C(=O)N(CCC(C)C)c3ccccc3N(CCN3CCOCC3)C2=O)cc1 (racemic) | > 10000 | 148 | 7.17 | –
Cc1cc(Br)ccc1NC(=O)NC1C(=O)N(CCC(C)C)c2ccccc2N(CCN2CCOCC2)C1=O (racemic) | 537 | 38 | 7.85 | –
CC(C)CCN1C(=O)C(NC(=O)Nc2ccccc2C(C)C)C(=O)N(CCN2CCOCC2)c2ccccc21 (racemic) | > 10000 | 78 | 6.89 | –
Cc1cccc(Cl)c1NC(=O)NC1C(=O)N(CCC(C)C)c2ccccc2N(CCN2CCOCC2)C1=O (racemic) | 5130 | 44 | 6.93 | –
COc1ccc(NC(=O)NC2C(=O)N(CCC(C)C)c3ccccc3N(CCN3CCOCC3)C2=O)cc1 (racemic) | 5130 | 646 | 8.1 | –
CC(C)CCN1C(=O)C(NC(=O)Nc2ccccc2)C(=O)N(CCN2CCCCC2)c2ccccc21 (racemic) | 2040 | 302 | 8.17 | –
COc1ccc(NC(=O)NC2C(=O)N(CCC(C)C)c3ccccc3N(CCN(C)C)C2=O)cc1 (racemic) | 17400 | 1550 | 7.95 | –
CCN(CC)CCN1C(=O)C(NC(=O)Nc2ccccc2)C(=O)N(CCC(C)C)c2ccccc21 (racemic) | 4070 | 2570 | 8.8 | ED50 (Mus musculus [1]): 0.0006 µg/kg
O=C(Nc1ccccc1)NC1C(=O)N(CCN2CCOCC2)c2ccccc2N(CC2CCCCC2)C1=O (racemic) | 347 | 126 | 8.56 | –
Cc1cccc(NC(=O)NC2C(=O)N(CCN3CCOCC3)c3ccccc3N(CC3CCCCC3)C2=O)c1 (racemic) | 174 | 316 | 9.26 | –
O=C(Nc1ccccc1)NC1C(=O)N(CCN2CCOCC2)c2cc(F)ccc2N(CC23CC4CC(CC(C4)C2)C3)C1=O (racemic) [listing 1 of 2 here] | 2630 | – | 8.36 | solubility [5]: 360 µg/mL (≈ 610 µM)
O=C(Nc1ccc(F)cc1)NC1C(=O)N(CCN2CCOCC2)c2ccccc2N(CC23CC4CC(CC(C4)C2)C3)C1=O (racemic) [listing 1 of 2 here] | 1410 | – | 8.66 | solubility ([5]; read-out: solubility): 20 µg/mL (≈ 33.9 µM)
O=C(Nc1ccccc1)NC1C(=O)N(CCN2CCCC2)c2ccccc2N(CC23CC4CC(CC(C4)C2)C3)C1=O (racemic) | 9550 | 9120 | 8.98 | –

Structure (SMILES) | Ki [2] [nM] | Ki selectivity ratio (CCK1 Ki / CCK2 Ki) [3] | pKi [4] | also measured
CN(C)CCCN1C(=O)C(NC(=O)Nc2ccccc2)C(=O)N(CC23CC4CC(CC(C4)C2)C3)c2ccccc21 (racemic) | 20400 | 5620 | 8.44 | –
CCN(CC)CCN1C(=O)C(NC(=O)Nc2ccc(F)cc2)C(=O)N(CC23CC4CC(CC(C4)C2)C3)c2ccccc21 (racemic) | 1660 | 851 | 8.71 | –
CCN(CC)CCN1C(=O)C(NC(=O)Nc2ccccc2)C(=O)N(CC2CCCCC2)c2ccccc21 (racemic) [listing 2 of 2 here] | – | 1480 | – | –
O=C(Nc1ccc(F)cc1)NC1C(=O)N(CCN2CCOCC2)c2ccccc2N(CC23CC4CC(CC(C4)C2)C3)C1=O (racemic) [listing 2 of 2 here] | – | 646 | – | –
O=C(Nc1ccccc1)NC1C(=O)N(CCN2CCOCC2)c2cc(F)ccc2N(CC23CC4CC(CC(C4)C2)C3)C1=O (racemic) [listing 2 of 2 here] | – | 603 | – | –
O=C(Nc1ccccc1)NC1C(=O)N(CCN2CCOCC2)c2ccccc2N(CC23CC4CC(CC(C4)C2)C3)C1=O (racemic) | – | 3550 | – | –
O=C(Nc1ccccc1)NC1C(=O)N(CCN2CCOCC2)c2cc(F)ccc2N(CC23CC4CC(CC(C4)C2)C3)C1=O (single isomer, unassigned; (+)) [listing 1 of 2 here] | 2240 | – | 7.31 | –
O=C(Nc1ccc(F)cc1)NC1C(=O)N(CCN2CCOCC2)c2ccccc2N(CC23CC4CC(CC(C4)C2)C3)C1=O (single isomer, unassigned; (+)) [listing 1 of 2 here] | 2570 | – | 7.85 | –
O=C(Nc1ccc(F)cc1)NC1C(=O)N(CCN2CCOCC2)c2ccccc2N(CC23CC4CC(CC(C4)C2)C3)C1=O (single isomer, unassigned; (+)) [listing 2 of 2 here] | – | 182 | – | –
O=C(Nc1ccccc1)NC1C(=O)N(CCN2CCOCC2)c2cc(F)ccc2N(CC23CC4CC(CC(C4)C2)C3)C1=O (single isomer, unassigned; (+)) [listing 2 of 2 here] | – | 46 | – | –
O=C(Nc1ccccc1)NC1C(=O)N(CCN2CCOCC2)c2cc(F)ccc2N(CC23CC4CC(CC(C4)C2)C3)C1=O (single isomer, unassigned; (-)) [listing 1 of 2 here] | 3090 | – | 8.52 | clearance [6]: 23 mL/min; Vd [7]: 2.2 L/kg; half-life [8]: 1.1 h; bioavailability [9]: 5%; solubility ([5]; read-out: solubility): 360 µg/mL (≈ 610 µM); ED50 (Mus musculus [1]): 0.08 µg/kg; Time (Mus musculus [10]): 4 h
O=C(Nc1ccc(F)cc1)NC1C(=O)N(CCN2CCOCC2)c2ccccc2N(CC23CC4CC(CC(C4)C2)C3)C1=O (single isomer, unassigned; (-)) [listing 1 of 2 here] | 1020 | – | 9.45 | solubility [5]: 20 µg/mL (≈ 33.9 µM)
O=C(Nc1ccc(F)cc1)NC1C(=O)N(CCN2CCOCC2)c2ccccc2N(CC23CC4CC(CC(C4)C2)C3)C1=O (single isomer, unassigned; (-)) [listing 2 of 2 here] | – | 2880 | – | –
O=C(Nc1ccccc1)NC1C(=O)N(CCN2CCOCC2)c2cc(F)ccc2N(CC23CC4CC(CC(C4)C2)C3)C1=O (single isomer, unassigned; (-)) [listing 2 of 2 here] | – | 1020 | – | –
O=C(Nc1ccccc1)NC1C(=O)N(CCN2CCOCC2)c2ccccc2N(CC23CC4CC(CC(C4)C2)C3)C1=O (single isomer, unassigned; (-)) | – | 8910 | – | –
CCN(CC)CCN1C(=O)C(NC(=O)Nc2ccccc2)C(=O)N(CC2CCCCC2)c2ccccc21 (single isomer, unassigned; isomer 1) [listing 1 of 2 here] | 2690 | – | 8.23 | –
CCN(CC)CCN1C(=O)C(NC(=O)Nc2ccccc2)C(=O)N(CC2CCCCC2)c2ccccc21 (single isomer, unassigned; isomer 1) [listing 2 of 2 here] | – | 457 | – | –
CCN(CC)CCN1C(=O)C(NC(=O)Nc2ccccc2)C(=O)N(CC2CCCCC2)c2ccccc21 (stereo in doubt) [listing 1 of 2 here] | 468 | – | 9.4 | –
CCN(CC)CCN1C(=O)C(NC(=O)Nc2ccccc2)C(=O)N(CC2CCCCC2)c2ccccc21 (stereo in doubt) [listing 2 of 2 here] | – | 1180 | – | –
O=C(Nc1ccccc1)NC1C(=O)N(CCN2CCOCC2)c2ccccc2N(CC23CC4CC(CC(C4)C2)C3)C1=O (stereo in doubt; 55) [listing 1 of 2 here] | 1580 | – | 8.03 | –
O=C(Nc1ccccc1)NC1C(=O)N(CCN2CCOCC2)c2ccccc2N(CC23CC4CC(CC(C4)C2)C3)C1=O (stereo in doubt; 55) [listing 2 of 2 here] | – | 170 | – | –

From ChEMBL document CHEMBL1806366, “Synthesis and structure-activity relationship of new 1,5-dialkyl-1,5-benzodiazepines as cholecystokinin-2 receptor antagonists” (Bioorg Med Chem, 2011)
